Laboratory results as given in ChEMBL document CHEMBL1158155, “Novel hexacyclic camptothecin derivatives. Part 1: synthesis and cytotoxicity of camptothecins with an A-ring fused 1,3-oxazine ring” (Bioorg Med Chem Lett, 2008).
pIC50: −log10 of the molar value.

Assays:
Assay type in all cases: functional, cell-based
A2780 = test: Cytotoxicity against human A2780 cells after 4 days by MTT assay; settings: A2780, 96 h
Outline: (§1)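 Panel of nine human cancer lines tested in parallel: BXPC-3 (pancreatic), NCI-446 (lung), MCF-7 (breast), HEPG-2 (liver), A549 (lung), A2780 (ovarian), Bel7402 (liver), HT-29 (colon), and KB (epidermoid carcinoma of nasopharynx). Cells were exposed for 4 days of incubation, viability was read by MTT, and values were expressed as the doses required for the response.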

[1] = Cytotoxicity against human NCI446 cells after 4 days by MTT assay; settings: NCI446, 96 h; outline: as §1
Bel-7402 = test: Cytotoxicity against human BEL-7402 cells after 4 days by MTT assay; settings: Bel-7402, 96 h; outline: as §1
HT-29 = test: Cytotoxicity against human HT29 cells after 4 days by MTT assay; settings: HT-29, 96 h; outline: as §1
A549 = test: Cytotoxicity against human A549 cells after 4 days by MTT assay; settings: A549, 96 h; outline: as §1
KB = test: Cytotoxicity against human KB cells after 4 days by MTT assay; settings: 96 h; outline: as §1
BXPC-3 = test: Cytotoxicity against human BXPC3 cells after 4 days by MTT assay; settings: BXPC-3, 96 h; outline: as §1
HepG2 = test: Cytotoxicity against human HepG2 cells after 4 days by MTT assay; settings: HepG2, 96 h; outline: as §1
MCF7 = test: Cytotoxicity against human MCF7 cells after 4 days by MTT assay; settings: MCF7, 96 h; outline: as §1

## CC[C@@]1(O)C(=O)OCc2c1cc1n(c2=O)Cc2cc3c4c(ccc3nc2-1)OCN(Cc1ccc(OC)cc1)C4
A2780
  pIC50: 4.75
[1]
  pIC50: 4.25
Bel-7402
  pIC50: 5.02
HT-29
  pIC50: 5.77
A549
  pIC50: 7.52
KB
  pIC50: 7.10
BXPC-3
  pIC50: 5.91
HepG2
  pIC50: 5.83

## CCCN1COc2ccc3nc4c(cc3c2C1)Cn1c-4cc2c(c1=O)COC(=O)[C@]2(O)CC
A2780
  pIC50: 7.05
[1]
  pIC50: 5.41
Bel-7402
  pIC50: 5.84
HT-29
  pIC50: 6.74
A549
  pIC50: 6.96
KB
  pIC50: 6.17
BXPC-3
  pIC50: 6.82
HepG2
  pIC50: 8.00

## CC[C@@]1(O)C(=O)OCc2c1cc1n(c2=O)Cc2cc3c4c(ccc3nc2-1)OCN(Cc1ccc(F)cc1)C4
MCF7
  pIC50: 6.19
A2780
  pIC50: 4.93
[1]
  pIC50: 4.36
Bel-7402
  pIC50: 5.28
HT-29
  pIC50: 5.92
A549
  pIC50: 6.92
KB
  pIC50: 7.22
BXPC-3
  pIC50: 5.76
HepG2
  pIC50: 6.85

## CC[C@@]1(O)C(=O)OCc2c1cc1n(c2=O)Cc2cc3c4c(ccc3nc2-1)OCN(c1ccc(F)c(F)c1F)C4
MCF7
  pIC50: 5.59
A2780
  pIC50: 5.97
Bel-7402
  pIC50: 4.88
HT-29
  pIC50: 6.21
A549
  pIC50: 6.55
KB
  pIC50: 6.55
BXPC-3
  pIC50: 6.92

## CC[C@@]1(O)C(=O)OCc2c1cc1n(c2=O)Cc2cc3c4c(ccc3nc2-1)OCN(Cc1ccccc1)C4
MCF7
  pIC50: 5.80
A2780
  pIC50: 6.04
[1]
  pIC50: 5.21
Bel-7402
  pIC50: 5.80
HT-29
  pIC50: 7.00
A549
  pIC50: 7.10
KB
  pIC50: 7.40
BXPC-3
  pIC50: 6.68
HepG2
  pIC50: 6.96

## CC[C@@]1(O)C(=O)OCc2c1cc1n(c2=O)Cc2cc3c(CN(C)C)c(O)ccc3nc2-1 [TOPOTECAN]
MCF7
  pIC50: 5.92
A2780
  pIC50: 5.47
[1]
  pIC50: 5.00
Bel-7402
  pIC50: 5.50
HT-29
  pIC50: 6.06
A549
  pIC50: 6.66
KB
  pIC50: 6.66
BXPC-3
  pIC50: 6.21

## CC[C@@]1(O)C(=O)OCc2c1cc1n(c2=O)Cc2cc3c4c(ccc3nc2-1)OCN(c1ccccc1OC)C4
MCF7
  pIC50: 5.85
A2780
  pIC50: 5.52
Bel-7402
  pIC50: 5.65
HT-29
  pIC50: 6.51
A549
  pIC50: 6.14
KB
  pIC50: 6.54
BXPC-3
  pIC50: 5.48
HepG2
  pIC50: 6.89

## CC[C@@]1(O)C(=O)OCc2c1cc1n(c2=O)Cc2cc3c4c(ccc3nc2-1)OCN(c1ccccc1Cl)C4
MCF7
  pIC50: 5.70
A2780
  pIC50: 5.39
[1]
  pIC50: 4.72
Bel-7402
  pIC50: 4.82
HT-29
  pIC50: 5.98
A549
  pIC50: 6.35
KB
  pIC50: 6.48
BXPC-3
  pIC50: 6.05

## CC[C@@]1(O)C(=O)OCc2c1cc1n(c2=O)Cc2cc3c4c(ccc3nc2-1)OCN(c1ccc(Cl)cc1)C4
MCF7
  pIC50: 5.30
A2780
  pIC50: 6.09
Bel-7402
  pIC50: 4.79
HT-29
  pIC50: 6.68
A549
  pIC50: 6.51
KB
  pIC50: 6.64
BXPC-3
  pIC50: 6.29
HepG2
  pIC50: 6.77

## CC[C@@]1(O)C(=O)OCc2c1cc1n(c2=O)Cc2cc3c4c(ccc3nc2-1)OCN(c1cccc(C)c1)C4
A2780
  pIC50: 6.07
[1]
  pIC50: 5.15
Bel-7402
  pIC50: 5.27
HT-29
  pIC50: 6.47
A549
  pIC50: 6.38
KB
  pIC50: 7.40
BXPC-3
  pIC50: 6.24
HepG2
  pIC50: 6.03

## CC[C@@]1(O)C(=O)OCc2c1cc1n(c2=O)Cc2cc3c4c(ccc3nc2-1)OCN(c1ccc(OC)cc1)C4
A2780
  pIC50: 5.95
[1]
  pIC50: 4.84
Bel-7402
  pIC50: 5.30
HT-29
  pIC50: 6.51
A549
  pIC50: 6.57
KB
  pIC50: 6.64
BXPC-3
  pIC50: 6.38
HepG2
  pIC50: 6.92

## CC[C@@]1(O)C(=O)OCc2c1cc1n(c2=O)Cc2cc3c4c(ccc3nc2-1)OCN(C)C4
MCF7
  pIC50: 5.34
A2780
  pIC50: 6.28
[1]
  pIC50: 4.43
Bel-7402
  pIC50: 5.78
HT-29
  pIC50: 6.16
A549
  pIC50: 6.39
KB
  pIC50: 6.17
BXPC-3
  pIC50: 6.32
HepG2
  pIC50: 6.19

## CC[C@@]1(O)C(=O)OCc2c1cc1n(c2=O)Cc2cc3ccccc3nc2-1 [CAMPTOTHECIN]
MCF7
  pIC50: 6.70
A2780
  pIC50: 6.70
[1]
  pIC50: 5.48
Bel-7402
  pIC50: 6.77
HT-29
  pIC50: 7.05
A549
  pIC50: 8.00
KB
  pIC50: 8.52
BXPC-3
  pIC50: 6.62
HepG2
  pIC50: 6.89

## CC[C@@]1(O)C(=O)OCc2c1cc1n(c2=O)Cc2cc3c4c(ccc3nc2-1)OCN(c1ccccc1C)C4
A2780
  pIC50: 5.37
[1]
  pIC50: 5.94
Bel-7402
  pIC50: 5.22
HT-29
  pIC50: 6.66
A549
  pIC50: 5.92
KB
  pIC50: 7.22
BXPC-3
  pIC50: 6.28
HepG2
  pIC50: 6.74

## CCN1COc2ccc3nc4c(cc3c2C1)Cn1c-4cc2c(c1=O)COC(=O)[C@]2(O)CC
MCF7
  pIC50: 6.68
A2780
  pIC50: 6.92
[1]
  pIC50: 6.64
Bel-7402
  pIC50: 6.09
HT-29
  pIC50: 6.85
A549
  pIC50: 6.80
KB
  pIC50: 6.92
BXPC-3
  pIC50: 6.72
HepG2
  pIC50: 7.30

## CCCCN1COc2ccc3nc4c(cc3c2C1)Cn1c-4cc2c(c1=O)COC(=O)[C@]2(O)CC
MCF7
  pIC50: 6.26
A2780
  pIC50: 5.50
[1]
  pIC50: 5.00
Bel-7402
  pIC50: 5.40
HT-29
  pIC50: 6.89
A549
  pIC50: 6.70
KB
  pIC50: 7.05
BXPC-3
  pIC50: 6.01
HepG2
  pIC50: 6.46

## CC[C@@]1(O)C(=O)OCc2c1cc1n(c2=O)Cc2cc3c4c(ccc3nc2-1)OCN(c1ccc(F)cc1F)C4
MCF7
  pIC50: 5.35
A2780
  pIC50: 5.68
Bel-7402
  pIC50: 5.33
HT-29
  pIC50: 6.21
A549
  pIC50: 6.41
KB
  pIC50: 6.18
BXPC-3
  pIC50: 5.80
HepG2
  pIC50: 6.26

## CC[C@@]1(O)C(=O)OCc2c1cc1n(c2=O)Cc2cc3c4c(ccc3nc2-1)OCN(c1ccc(C)cc1)C4
MCF7
  pIC50: 5.79
A2780
  pIC50: 5.67
[1]
  pIC50: 5.03
Bel-7402
  pIC50: 5.41
HT-29
  pIC50: 6.28
A549
  pIC50: 6.24
KB
  pIC50: 6.47
BXPC-3
  pIC50: 5.69

## CC[C@@]1(O)C(=O)OCc2c1cc1n(c2=O)Cc2cc3c4c(ccc3nc2-1)OCN(c1ccc(F)c(Cl)c1)C4
MCF7
  pIC50: 5.02
A2780
  pIC50: 5.51
Bel-7402
  pIC50: 5.51
HT-29
  pIC50: 5.95
A549
  pIC50: 6.25
KB
  pIC50: 6.21
BXPC-3
  pIC50: 6.04
HepG2
  pIC50: 6.74

## CC[C@@]1(O)C(=O)OCc2c1cc1n(c2=O)Cc2cc3c4c(ccc3nc2-1)OCN(c1ccccc1)C4
MCF7
  pIC50: 5.56
A2780
  pIC50: 5.46
Bel-7402
  pIC50: 5.15
HT-29
  pIC50: 6.32
A549
  pIC50: 6.11
KB
  pIC50: 6.17
BXPC-3
  pIC50: 6.72
HepG2
  pIC50: 7.52
